In ChEMBL document CHEMBL4145611, “Discovery of Marinoquinolines as Potent and Fast-Acting Plasmodium falciparum Inhibitors with in Vivo Activity” (J Med Chem, 2018):

Legend:
Plasmodium falciparum [1] = assay: Antiplasmodial activity against chloroquine-sensitive blood parasite forms of Plasmodium falciparum 3D7 infected in RBC by SYBR green assay; format: functional, organism-based; conditions: 3D7, Erythrocyte
Procedure, shortened: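 3D7 blood-stage cultures, sorbitol-synchronized twice beforehand, used at 5-10% parasitemia with >80% rings, diluted to 0.5% parasitemia and 2% hematocrit with graded compound (0.05% DMSO), triplicate; artesunate and chloroquine controls. SYBR green I lysis-buffer fluorescence at 485/535 nm; IC50 from curve fit relative to drug-free medium.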

HepG2 = assay: Cytotoxicity against human HepG2 cells assessed as reduction in cell viability after 24 hrs by MTT assay; format: cell-based; conditions: HepG2, 24 h
Procedure, shortened: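 HepG2 cells in RPMI-1640 with 10% heat-inactivated serum, seeded 5×10^3 per well, allowed to adhere 18 h at 37 °C, then exposed to compound (400–6.2 µM) for 24 h at 37 °C, 5% CO2. MTT (5 mg/mL) for 3 h, formazan dissolved in DMSO, absorbance 570 nm with 630 nm background; viability as percent of untreated control.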

[2] = Therapeutic index, ratio of EC50 for human HepG2 cells to IC50 for chloroquine-sensitive blood parasite forms of Plasmodium falciparum 3D7; format: toxicity; conditions: read-out: TI
Plasmodium falciparum [3] = assay: Plasmodicidal activity against Plasmodium falciparum 3D7A infected in erythrocytes assessed as parasite survival at 10 times IC50 pre-incubated for 24 hrs followed by compound washout and measured after 24 hrs by […] incorporation assay (reference value: 100%); format: functional
Plasmodium falciparum [4] = assay: Plasmodicidal activity against Plasmodium falciparum 3D7A infected in erythrocytes assessed as parasite survival at 10 times IC50 pre-incubated for 48 hrs followed by compound washout and measured after 24 hrs by […] incorporation assay (reference value: 100%); format: functional

Compound | IC50 (Plasmodium falciparum [1]; read-out: IC50) [µM] | EC50 (HepG2) [µM] | selectivity ratio [2] | IC50 (Plasmodium falciparum [1]; read-out: pIC50 (converted)) [µM] | Survival (Plasmodium falciparum [3]) [%] | Survival (Plasmodium falciparum [4]) [%]
c1ccc2[nH]c(-c3nc4ccccc4c4cc[nH]c34)cc2c1 | 4.8 | 746 | 155 |  |  | 
COc1ccc2c(c1)nc(-c1ccc(N)cc1)c1[nH]ccc12 | 1.3 | > 750 | > 576 |  |  | 
COc1cc(OC)cc(-c2nc3cc(OC)ccc3c3cc[nH]c23)c1 | 1 | > 250 | > 250 | 1 |  | 
CCc1nc(N)nc(N)c1-c1ccc(Cl)cc1 [PYRIMETHAMINE] |  |  |  |  | 55 | 11
CC(C)Cc1nc2ccccc2c2cc[nH]c12 | 4.1 | > 250 | > 61 |  |  | 
Cc1nc2ccccc2c2cc[nH]c12 [MARINOQUINOLINE A] | > 10 |  |  |  |  | 
Brc1ccc2c(c1)nc(-c1c[nH]c3ccccc13)c1[nH]ccc12 | 7.9 | > 250 | > 32 |  |  | 
Brc1ccc2[nH]cc(-c3nc4ccccc4c4cc[nH]c34)c2c1 | 12.3 | 93 | 8 | 12.3 |  | 
COc1ccc2c(c1)nc(-c1c[nH]c3ccccc13)c1[nH]ccc12 | 0.061 | 20 | 328 | 0.0617 |  | 
O=C1C(O)=C([C@H]2CC[C@H](c3ccc(Cl)cc3)CC2)C(=O)c2ccccc21 [ATOVAQUONE] |  |  |  |  | 68 | 40
Brc1ccc(-c2nc3ccccc3c3cc[nH]c23)cc1 | > 10 |  |  |  |  | 
O=[N+]([O-])c1ccc(-c2nc3ccccc3c3cc[nH]c23)cc1 | > 10 |  |  |  |  | 
COC(=O)c1ccc(-c2nc3ccccc3c3cc[nH]c23)cc1 | 4 | > 250 | > 63 | 3.98 |  | 
Clc1ccc(-c2nc3ccccc3c3cc[nH]c23)cc1 | 10.5 | > 250 | > 24 |  |  | 
C[C@H]1[C@H](OC(=O)CCC(=O)O)O[C@@H]2O[C@@]3(C)CC[C@H]4[C@H](C)CC[C@@H]1[C@@]24OO3 [ARTESUNATE] |  |  |  |  | 14 | 5
CCc1nc2cc(OC)ccc2c2cc[nH]c12 | > 10 |  |  |  |  | 
O=C(O)c1ccc(-c2nc3ccccc3c3cc[nH]c23)cc1 | 12.1 | 82 | 7 |  |  | 
COc1ccc2c(c1)nc(-c1ccccc1)c1[nH]cc(Br)c12 | 2.1 | 111 | 53 |  |  | 
COc1cc(OC)cc(-c2nc3ccccc3c3cc[nH]c23)c1 | 4.9 | > 250 | > 51 |  |  | 

Compound | IC50 (Plasmodium falciparum [1]; read-out: IC50) [µM] | EC50 (HepG2) [µM] | selectivity ratio [2] | IC50 (Plasmodium falciparum [1]; read-out: pIC50 (converted)) [µM] | Survival (Plasmodium falciparum [3]) [%] | Survival (Plasmodium falciparum [4]) [%]
COc1ccc2c(c1)nc(Cc1ccccc1)c1[nH]ccc12 | 14.3 | 478 | 33 |  |  | 
COc1ccc2c(c1)nc(-c1ccc(N(C)C)cc1)c1[nH]ccc12 | 0.4 | 20 | 50 |  |  | 
c1ccc(-c2nc3ccccc3c3cc[nH]c23)cc1 | 9.9 | > 750 | > 75 |  |  | 
Brc1c[nH]c2c(-c3c[nH]c4ccccc34)nc3ccccc3c12 | > 10 |  |  |  |  | 
COc1ccc2c(c1)nc(-c1ccc(NC(C)=O)cc1)c1[nH]ccc12 | > 10 |  |  | > 10 |  | 
COc1ccc(-c2nc3ccccc3c3cc[nH]c23)cc1 | 6.7 | > 250 | > 37 |  |  | 
COC(=O)c1ccc(-c2nc3cc(OC)ccc3c3cc[nH]c23)cc1 | 1.3 | > 250 | > 192 |  |  | 
c1ccc(Cc2nc3ccccc3c3cc[nH]c23)cc1 [MARINOQUINOLINE C] | > 10 |  |  |  |  | 
COc1ccc2c(c1)nc(C)c1[nH]cc(Br)c12 | 5.4 | > 250 | > 46 |  |  | 
CN(C)c1ccc(-c2nc3ccccc3c3cc[nH]c23)cc1 | 5.8 | > 600 | > 104 |  |  | 
CCc1nc2ccccc2c2cc[nH]c12 | 7.3 | 151 | 21 |  |  | 
COc1ccc2c(c1)nc(-c1ccccc1)c1[nH]ccc12 | 2.4 | 60 | 25 |  |  | 
c1ccc2c(c1)nc(-c1c[nH]c3ccccc13)c1[nH]ccc12 [MARINOQUINOLINE E] | 10.4 | > 750 | > 72 |  |  | 
Nc1ccc(-c2nc3ccccc3c3cc[nH]c23)cc1 | 7.7 | 41 | 5 |  |  | 
COc1ccc2c(c1)nc(-c1ccc([N+](=O)[O-])cc1)c1[nH]ccc12 | 1.9 | 144 | 76 |  |  | 
COc1ccc2c(c1)nc(-c1ccc(C(=O)O)cc1)c1[nH]ccc12 | > 10 |  |  |  |  | 
COc1ccc2c(c1)nc(C)c1[nH]ccc12 | 10.5 | > 750 | > 71 |  |  | 
Brc1ccc2c(-c3nc4ccccc4c4cc[nH]c34)c[nH]c2c1 | 6.2 | 42 | 7 |  |  | 
COc1cc(-c2nc3ccccc3c3cc[nH]c23)cc(OC)c1OC | 9.2 | 99 | 11 |  |  | 
